Calls of active or inactive are those of the source. Unless noted, the calls are words filed in the database; no cut-off is given here.
Key:
Spodoptera frugiperda [1] = assay: Insecticidal activity against Spodoptera frugiperda larvae in disk of maize leaf at 500 g/ha treated as spray; format: functional, organism-based
Method in brief: (§1)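 The same acetone/DMF/emulsifier formulation, diluted in emulsifier-containing water, was sprayed onto maize leaf disks. Dried disks were infested with fall armyworm larvae and mortality was assessed after a set time. "+" denotes ≥80% larvae killed; n.a. denotes no larvae killed.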

Spodoptera frugiperda [2] = assay: Insecticidal activity against Spodoptera frugiperda larvae in disk of maize leaf at 100 g/ha treated as spray; format: functional, organism-based; method in brief: as §1
Phaedon cochleariae [3] = assay: Insecticidal activity against Phaedon cochleariae larvae in disk of Chinese cabbage leaf at 500 g/ha treated as spray; format: functional, organism-based
Method in brief: (§2)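 This was sprayed on Chinese cabbage leaf disks. Once dry, disks were infested with mustard beetle larvae and mortality was scored after a set time. "+" denotes ≥80% larvae killed; n.a. denotes none killed.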

Phaedon cochleariae [4] = assay: Insecticidal activity against Phaedon cochleariae larvae in disk of Chinese cabbage leaf at 100 g/ha treated as spray; format: functional, organism-based; method in brief: as §2
Phaedon cochleariae [5] = assay: Insecticidal activity against Phaedon cochleariae larvae in disk of Chinese cabbage leaf treated as spray; format: functional, organism-based
Sf9 [6] = assay: Cytotoxicity against Spodoptera frugiperda Sf9 cells assessed as chromatin condensation at 0.14 ppm after 48 hrs by fluorescence microscopy; format: functional, cell-based
Method in brief: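 Sf9 cells seeded in 8-well slide chambers the day before, then exposed to compound for 48 h. After two PBS washes, cells were fixed in ice-cold methanol for 10 min on ice, given two short acetone washes, rehydrated in PBS and stained with Dapi (2 µM) for 30 min. Chromatin condensation/fragmentation scored by fluorescence microscopy with a x40 objective.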

Spodoptera frugiperda [7] = assay: Insecticidal activity against Spodoptera frugiperda larvae in disk of maize leaf at 4 g/ha treated as spray; format: functional, organism-based; method in brief: as §1
CHO [8] = assay: Cytotoxicity against CHO cells assessed as chromatin condensation after 48 hrs by fluorescence microscopy; format: cell-based, Cricetulus griseus; settings: chinese hamster
Method in brief: (§3)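 Sf9 or CHO cells were seeded in chamber slides the day before treatment and exposed to compound for 48 h. They were then PBS-washed, fixed in ice-cold methanol for 10 min on ice, and rinsed with acetone. After rehydration in PBS, cells were stained with 2 µM DAPI for 30 min. Nuclei were examined by fluorescence microscopy (×40) for chromatin condensation or fragmentation.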

CHO [9] = assay: Cytotoxicity against CHO cells assessed as chromatin condensation after 24 hrs by fluorescence microscopy; format: cell-based, Cricetulus griseus; settings: chinese hamster
Spodoptera frugiperda [10] = assay: Insecticidal activity against Spodoptera frugiperda larvae in disk of maize leaf treated as spray; format: functional, organism-based
Sf9 [11] = assay: Cytotoxicity against Spodoptera frugiperda Sf9 cells assessed as chromatin condensation at 3 ppm after 48 hrs by fluorescence microscopy; format: functional, cell-based; method in brief: as §3
Phaedon cochleariae [12] = assay: Insecticidal activity against Phaedon cochleariae larvae in disk of Chinese cabbage leaf at 20 g/ha treated as spray; format: functional, organism-based; method in brief: as §2

Row | Compound | Activity (Spodoptera frugiperda [2]) | Activity (Phaedon cochleariae [3]) | Activity (Phaedon cochleariae [4]) | other results
1 | COc1cc(C2C3=C(COC3=O)Nc3cc4c(cc32)OCO4)cc2c1OCO2 (stereo unspecified) |  |  |  | Activity (Spodoptera frugiperda [1]): Active
2 | COc1cc(OC)cc(C2C3=C(CCC3=O)Nc3cc4c(cc32)OCO4)c1 (stereo unspecified) | Active | Active |  | 
3 | O=C1OCC2=C1C(c1cccc(OC(F)(F)F)c1)c1cc3c(cc1N2)OCO3 (stereo unspecified) |  |  | Active | 
4 | COc1cc(OC)cc(C2C3=C(COC3=O)Nc3cc(OC4CC4)ccc32)c1 (stereo unspecified) | Active | Active |  | 
5 | N#Cc1cccc(C2C3=C(COC3=O)Nc3cc4c(cc32)OCO4)c1 (stereo unspecified) |  |  |  | Activity (Phaedon cochleariae [5]): inactive; Activity (Spodoptera frugiperda [1]): Active
6 | CCOc1ccc2c(c1)NC1=C(C(=O)OC1)C2c1cc(OC)cc(OC)c1 (stereo unspecified) |  | Active |  | Activity (Sf9 [6]): Active; Activity (Spodoptera frugiperda [7]): Active; Activity (CHO [8]): Toxic; Activity (CHO [9]): Toxic
7 | COc1c(Cl)cc(C2C3=C(COC3=O)Nc3cc4c(cc32)OCO4)cc1Cl (stereo unspecified) | Active |  | Active | 
8 | COc1cc(C2C3=C(COC3=O)Nc3cc4c(cc32)OCO4)cc(SC)c1OC (stereo unspecified) |  |  | Active | Activity (Spodoptera frugiperda [10]): inactive
9 | COc1cc(OC)cc(C2C3=C(COC3=O)Nc3cc4c(cc32)OCCCO4)c1 (stereo unspecified) | Active | Active |  | 
10 | COc1cc(C2C3=C(COC3=O)Nc3cc4c(cc32)OCO4)cc(O)c1OC (stereo unspecified) |  |  | Active | Activity (Spodoptera frugiperda [10]): inactive
11 | COc1cc(OC)cc(C2C3=C(Nc4cc5c(cc42)OCO5)C(C)OC3=O)c1 (stereo unspecified) |  |  | Active | Activity (Spodoptera frugiperda [1]): Active
12 | O=C1OCC2=C1C(c1cc(F)cc(F)c1)c1cc3c(cc1N2)OCO3 (stereo unspecified) |  |  | Active | 
13 | CCOc1cc2c(cc1C)C(c1cc(OC)cc(OC)c1)C1=C(COC1=O)N2 (stereo unspecified) |  |  | Active | Activity (Spodoptera frugiperda [10]): inactive
14 | CN1OC(C)(C)C2=C(C1=O)C(c1cccc(Cl)c1)c1cc3c(cc1N2)OCO3 (stereo unspecified) |  |  |  | Activity (Phaedon cochleariae [5]): inactive; Activity (Spodoptera frugiperda [1]): Active
15 | COc1cc(C2C3=C(COC3=O)Nc3cc4c(cc32)OCO4)ccc1Cl (stereo unspecified) |  | Active |  | Activity (Spodoptera frugiperda [1]): Active
16 | N#CCOc1cccc(C2C3=C(COC3=O)Nc3cc4c(cc32)OCO4)c1 (stereo unspecified) | Active | Active |  | 
17 | O=C1OCC2=C1C(c1cccc(Cl)c1)c1cc3c(cc1N2)OCO3 (stereo unspecified) | Active | Active |  | 
18 | O=C1OCC2=C1C(c1cccc(Br)c1)c1cc3c(cc1N2)OCO3 (stereo unspecified) |  |  | Active | 
19 | COc1cc(C2C3=C(COC3=O)Nc3cc4c(cc32)OCO4)ccc1F (stereo unspecified) | Active | Active |  | 
20 | O=C1NCC2=C1C(c1cccc(Cl)c1)c1cc3c(cc1N2)OCO3 (stereo unspecified) | Active | Active |  | 
21 | O=C1OCC2=C1C(c1cncc(Br)c1)c1cc3c(cc1N2)OCO3 (stereo unspecified) | Active |  |  | Activity (Phaedon cochleariae [5]): inactive
22 | O=C1CCC2=C1C(c1cccc(Cl)c1)c1cc3c(cc1N2)OCO3 (stereo unspecified) |  |  |  | Activity (Sf9 [11]): Active; Activity (CHO [8]): Toxic; Activity (Spodoptera frugiperda [10]): inactive; Activity (CHO [9]): Toxic; Activity (Phaedon cochleariae [5]): inactive
23 | COc1cc(C2C3=C(COC3=O)Nc3cc4c(cc32)OC(F)(F)O4)cc(OC)c1OC (stereo unspecified) |  |  | Active | Activity (Spodoptera frugiperda [10]): inactive
24 | COc1ccc(C2C3=C(COC3=O)Nc3cc4c(cc32)OCO4)cn1 (stereo unspecified) |  | Active |  | Activity (Spodoptera frugiperda [1]): Active
25 | COc1cc(OC)cc(C2C3=C(COC3=O)Nc3cc(SC)ccc32)c1 (stereo unspecified) | Active | Active |  | 
26 | COc1cc(C2C3=C(COC3=O)Nc3cc4c(cc32)OCO4)cc(OC)c1OC (stereo unspecified) |  |  |  | Activity (Phaedon cochleariae [12]): Active; Activity (Spodoptera frugiperda [10]): inactive
27 | COc1cc(OC)cc(C2C3=C(COC3=O)Nc3ccc(OC)cc32)c1 (stereo unspecified) | Active |  |  | Activity (Phaedon cochleariae [12]): Active
28 | CCOc1cccc(C2C3=C(COC3=O)Nc3cc4c(cc32)OCO4)c1 (stereo unspecified) | Active |  | Active | 
29 | COc1cc(OC)cc(C2C3=C(COC3=O)Nc3c2ccc(C)c3C)c1 (stereo unspecified) | Active |  | Active | 
30 | O=C1OCC2=C1C(c1cccc(F)c1)c1cc3c(cc1N2)OCO3 (stereo unspecified) |  |  | Active | 

Reference: ChEMBL document CHEMBL1137753, “Insecticidal heterolignans--tubuline polymerization inhibitors with activity against chewing pests” (Bioorg Med Chem, 2009)
